ChEMBL document CHEMBL4706575, “Nonpeptidic quinazolinone derivatives as dual nucleotide-binding oligomerization domain-like receptor 1/2 antagonists for adjuvant cancer chemotherapy” (Eur J Med Chem, 2020)
Activity calls are given as the source filed them. The calls are words filed in the database; no cut-off is given here.

Tests used:
[1] = Half life in mouse liver microsomes at 1.25 uM preincubated for 5 mins followed by NADPH generating system addition and measured for 120 mins by LC-MS/MS analysis; type: ADME, Microsome
Procedure, shortened: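 Mouse liver microsomes (1.25 mg/mL protein) in 100 mM phosphate pH 7.4 with 1.25 µM compound, preincubated 5 min at 37 °C. Reaction started with NADPH-generating system (1 mM NADP, 10 mM MgCl2, 10 mM G6P, 0.5 U/mL G6PDH). Sampled at 0–120 min, quenched with MeOH/ACN 1:1, analysed by LC-MS/MS.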

[2] = biological target: T1, Nucleotide-binding oligomerization domain-containing protein 1 (Homo sapiens) (UniProt Q9Y239); test: Antagonist activity at NOD1 in human THP-1 cells assessed as inhibition of C12-iE-DAP-induced increase in p38 phosphorylation at 1 to 10 uM preincubated for 1 hr followed by C12-iE-DAP addition and measured after 30 mins by Western blot analysis; type: cell-based; conditions: filed as antagonist, dose 1-10 µM, time 1.5 hrs
T1 sequence (whole entry): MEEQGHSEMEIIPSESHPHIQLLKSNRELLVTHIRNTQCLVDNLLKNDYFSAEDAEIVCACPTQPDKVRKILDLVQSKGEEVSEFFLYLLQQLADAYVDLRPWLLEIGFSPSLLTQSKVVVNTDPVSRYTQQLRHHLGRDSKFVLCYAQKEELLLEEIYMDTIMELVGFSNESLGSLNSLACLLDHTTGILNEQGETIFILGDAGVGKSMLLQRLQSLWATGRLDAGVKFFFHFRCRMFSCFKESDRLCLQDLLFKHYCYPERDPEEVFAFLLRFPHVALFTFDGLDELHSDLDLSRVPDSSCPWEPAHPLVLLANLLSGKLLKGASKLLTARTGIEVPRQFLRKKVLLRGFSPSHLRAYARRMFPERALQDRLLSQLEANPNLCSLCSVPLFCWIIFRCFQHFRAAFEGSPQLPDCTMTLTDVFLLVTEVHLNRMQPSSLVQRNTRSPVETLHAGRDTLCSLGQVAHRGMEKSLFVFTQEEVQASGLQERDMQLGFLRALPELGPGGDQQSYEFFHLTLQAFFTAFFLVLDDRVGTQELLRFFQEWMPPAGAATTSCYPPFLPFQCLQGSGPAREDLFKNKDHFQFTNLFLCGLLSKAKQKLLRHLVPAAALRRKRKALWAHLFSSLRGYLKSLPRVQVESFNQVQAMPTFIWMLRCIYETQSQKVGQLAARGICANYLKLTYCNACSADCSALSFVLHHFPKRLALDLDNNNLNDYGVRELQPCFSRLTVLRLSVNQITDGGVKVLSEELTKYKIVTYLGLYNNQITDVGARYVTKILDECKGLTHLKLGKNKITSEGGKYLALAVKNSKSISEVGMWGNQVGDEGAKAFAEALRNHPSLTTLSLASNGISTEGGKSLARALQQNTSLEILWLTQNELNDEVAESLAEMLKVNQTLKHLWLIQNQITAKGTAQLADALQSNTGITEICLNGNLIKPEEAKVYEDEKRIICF
Procedure, shortened: (§1)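 Serum-starved THP-1 cells pretreated with compound (1.0 or 10 µM) or without for 1 h. Then C12-iE-DAP 500 ng/mL (NOD1) or MDP (NOD2) for 30 min. Lysed in cold whole-cell buffer. Western blot for IκBα and for total and phospho RIP2, IKKα/β, p65, JNK, p38 and ERK1/2. β-actin as loading control.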

[3] = biological target: T2, Nucleotide-binding oligomerization domain-containing protein 2 (Homo sapiens, UniProt Q9HC29); test: Antagonist activity at NOD2 in human THP-1 cells assessed as inhibition of MDP-induced increase in IKKalpha/beta phosphorylation preincubated for 1 hr followed by MDP addition and measured after 30 mins by Western blot analysis; type: cell-based; conditions: filed as antagonist, dose 1-10 µM, time 1.5 hrs; procedure, shortened: as §1
T2 sequence (Q9HC29 whole entry, the tested form may be a part): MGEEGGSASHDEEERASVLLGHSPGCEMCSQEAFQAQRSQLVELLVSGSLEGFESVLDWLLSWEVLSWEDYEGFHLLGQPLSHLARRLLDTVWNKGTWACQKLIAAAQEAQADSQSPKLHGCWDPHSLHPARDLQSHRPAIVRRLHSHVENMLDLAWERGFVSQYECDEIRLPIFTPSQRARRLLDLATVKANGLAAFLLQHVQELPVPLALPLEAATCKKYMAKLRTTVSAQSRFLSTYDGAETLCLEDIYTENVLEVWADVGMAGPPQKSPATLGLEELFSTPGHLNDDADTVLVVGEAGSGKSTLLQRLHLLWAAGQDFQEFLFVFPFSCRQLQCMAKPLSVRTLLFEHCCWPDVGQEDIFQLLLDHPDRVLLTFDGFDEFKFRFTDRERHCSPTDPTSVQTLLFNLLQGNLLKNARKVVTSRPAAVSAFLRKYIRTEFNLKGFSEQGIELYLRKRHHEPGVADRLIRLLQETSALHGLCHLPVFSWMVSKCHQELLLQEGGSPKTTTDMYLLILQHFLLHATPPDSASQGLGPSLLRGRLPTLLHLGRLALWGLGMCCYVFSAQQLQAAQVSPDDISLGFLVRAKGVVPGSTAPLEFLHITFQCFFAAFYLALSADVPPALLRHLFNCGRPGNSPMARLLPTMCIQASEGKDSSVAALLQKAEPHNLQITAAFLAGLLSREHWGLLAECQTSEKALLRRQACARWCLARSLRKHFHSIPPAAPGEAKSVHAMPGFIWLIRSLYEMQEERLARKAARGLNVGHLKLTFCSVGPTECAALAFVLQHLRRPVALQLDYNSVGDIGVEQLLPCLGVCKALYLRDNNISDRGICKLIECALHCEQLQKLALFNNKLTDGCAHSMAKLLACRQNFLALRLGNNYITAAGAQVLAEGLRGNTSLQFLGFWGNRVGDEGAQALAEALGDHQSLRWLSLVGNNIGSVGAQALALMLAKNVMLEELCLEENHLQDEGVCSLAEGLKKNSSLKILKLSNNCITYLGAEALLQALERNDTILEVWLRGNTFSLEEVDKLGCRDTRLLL

[4] = biological target: T2, Nucleotide-binding oligomerization domain-containing protein 2; test: Antagonist activity at NOD2 in human THP-1 cells assessed as inhibition of MDP-induced increase in p38 phosphorylation preincubated for 1 hr followed by MDP addition and measured after 30 mins by Western blot analysis; type: cell-based; conditions: filed as antagonist, dose 1-10 µM, time 1.5 hrs; procedure, shortened: as §1
[5] = biological target: T2, Nucleotide-binding oligomerization domain-containing protein 2; test: Antagonist activity at NOD2 in human THP-1 cells assessed as inhibition of MDP-induced increase in JNK phosphorylation preincubated for 1 hr followed by MDP addition and measured after 30 mins by Western blot analysis; type: cell-based; conditions: filed as antagonist, dose 1-10 µM, time 1.5 hrs; procedure, shortened: as §1
[6] = biological target: T1, Nucleotide-binding oligomerization domain-containing protein 1 (Homo sapiens); test: Antagonist activity at NOD1 in human THP-1 cells assessed as inhibition of C12-iE-DAP-induced IL6 mRNA expression preincubated for 1 hr followed by C12-iE-DAP addition and measured after 90 mins by qRT-PCR analysis; type: cell-based; conditions: filed as antagonist, dose 1-10 µM, time 150.0 min
Procedure, shortened: (§2)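 THP-1 cells in RPMI-1640 with 10% FBS, treated with compound (1.0 or 10 µM) or vehicle for 1 h. Then stimulated 90 min with C12-iE-DAP 500 ng/mL (NOD1) or MDP (NOD2). IL-6, TNF-α and IL-8 mRNA measured by qRT-PCR. Mean ± SD, n = 6, two-tailed t-test.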

[7] = biological target: T1, Nucleotide-binding oligomerization domain-containing protein 1 (Homo sapiens); test: Antagonist activity at NOD1 in human THP-1 cells assessed as inhibition of C12-iE-DAP-induced TNFalpha mRNA expression preincubated for 1 hr followed by C12-iE-DAP addition and measured after 90 mins by qRT-PCR analysis; type: cell-based; conditions: filed as antagonist, dose 1-10 µM, time 150.0 min; procedure, shortened: as §2
[8] = biological target: T2, Nucleotide-binding oligomerization domain-containing protein 2; test: Antagonist activity at NOD2 in human THP-1 cells assessed as inhibition of MDP-induced IL6 mRNA expression preincubated for 1 hr followed by MDP addition and measured after 90 mins by qRT-PCR analysis; type: cell-based; conditions: filed as antagonist, dose 1-10 µM, time 150.0 min; procedure, shortened: as §2
[9] = biological target: T2, Nucleotide-binding oligomerization domain-containing protein 2; test: Antagonist activity at NOD2 in human THP-1 cells assessed as inhibition of MDP-induced TNFalpha mRNA expression preincubated for 1 hr followed by MDP addition and measured after 90 mins by qRT-PCR analysis; type: cell-based; conditions: filed as antagonist, dose 1-10 µM, time 150.0 min; procedure, shortened: as §2
[10] = biological target: T2, Nucleotide-binding oligomerization domain-containing protein 2; test: Antagonist activity at NOD2 in human THP-1 cells assessed as inhibition of MDP-induced IL8 mRNA expression preincubated for 1 hr followed by MDP addition and measured after 90 mins by qRT-PCR analysis; type: cell-based; conditions: filed as antagonist, dose 1-10 µM, time 150.0 min; procedure, shortened: as §2
[11] = Toxicity in mouse B16-F10 cells implanted C57BL/6 mouse assessed as change in body weight at 50 mg/kg, iv administered every other day for 15 days; type: organism-based; conditions: in vivo, 360 h, time 15 day

O=C(NCCCOc1ccc(C(F)(F)F)cc1)c1cc2ncn(CC(=O)N3CCCC(F)(F)C3)c(=O)c2cc1-c1cccc(Cl)c1
half-life at 1.25 µM [1]: 1.13 h | inhibition [2]: Active | inhibition [3]: Dose-dependent effect | inhibition [4]: Dose-dependent effect | inhibition [5]: Dose-dependent effect | inhibition [6]: Dose-dependent effect | inhibition [7]: Dose-dependent effect | inhibition [8]: Dose-dependent effect | inhibition [9]: Dose-dependent effect | inhibition [10]: Dose-dependent effect | Activity [11]: Non-Toxic
